From ChEMBL document CHEMBL1177799 (Bioorg Med Chem Lett, 2010)

Legend:
Adenosine receptor A2b [1] = biological target: T1, Adenosine receptor A2b (Homo sapiens, UniProt P29275); test: Displacement of [3H]ZM241385 from human adenosine A2B receptor expressed in CHO cells after 1 hr by scintillation counting; assay type: cell-based
T1 sequence (P29275 whole entry): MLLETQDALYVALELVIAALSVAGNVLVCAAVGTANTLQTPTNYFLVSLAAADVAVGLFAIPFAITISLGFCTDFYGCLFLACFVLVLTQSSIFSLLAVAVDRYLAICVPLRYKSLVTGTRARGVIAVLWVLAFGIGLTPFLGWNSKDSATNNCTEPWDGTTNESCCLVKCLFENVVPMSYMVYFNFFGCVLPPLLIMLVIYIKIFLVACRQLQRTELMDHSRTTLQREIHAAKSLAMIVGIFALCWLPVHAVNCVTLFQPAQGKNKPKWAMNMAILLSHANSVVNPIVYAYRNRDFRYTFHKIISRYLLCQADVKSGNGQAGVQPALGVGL
How it was run: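 Whole CHO cells expressing human A2B receptor, harvested mechanically from 80% confluent flasks, frozen, then resuspended in assay buffer on assay day. Competition against [3H]ZM241385 (30 nM final), 1 h at room temperature with shaking. Harvest on 0.5% polyethyleneimine-treated filter plates, air-dried, scintillation counting.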

Adenosine receptor A2a = Adenosine receptor A2a (Homo sapiens, UniProt P29274); test: Displacement of [3H]-ZM241385 from human adenosine A2A receptor expressed in CHO-K1 cells after 1 hr by scintillation counting; assay type: cell-based
Adenosine receptor A1 = biological target: T2, Adenosine receptor A1 (Homo sapiens, UniProt P30542); test: Displacement of [3H]-DPCPX from human adenosine A1 receptor expressed in CHO-K1 cells after 1 hr by scintillation counting; assay type: cell-based
T2 sequence (P30542 whole entry): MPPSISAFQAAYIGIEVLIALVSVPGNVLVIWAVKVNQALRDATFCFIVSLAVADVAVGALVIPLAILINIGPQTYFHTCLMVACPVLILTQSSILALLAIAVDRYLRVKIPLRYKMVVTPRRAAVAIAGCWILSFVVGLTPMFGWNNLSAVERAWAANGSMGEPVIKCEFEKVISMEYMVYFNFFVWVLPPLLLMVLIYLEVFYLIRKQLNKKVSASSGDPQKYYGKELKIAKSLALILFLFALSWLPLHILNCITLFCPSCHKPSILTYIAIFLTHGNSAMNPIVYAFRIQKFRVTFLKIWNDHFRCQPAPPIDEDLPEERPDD
How it was run: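 Commercial human A1 membranes (10 µg/well) in HEPES 50 mM, NaCl 100 mM, MgCl2 1 mM buffer; competition against [3H]-DPCPX (4.8 nM final), 1 h at room temperature with orbital shaking. Filtration harvest on polyethyleneimine-treated (0.5%) glass-fibre plates, air-dried, scintillation counting.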

Adenosine receptor A2b [2] = biological target: T1, Adenosine receptor A2b; test: Antagonist activity at human adenosine A2B receptor expressed in CHO cells assessed as inhibition of adenosine-induced cAMP production; assay type: functional, cell-based
How it was run: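 CHO cells stably transfected with human A2B receptor, grown overnight as monolayer (7500 cells/well), washed with Krebs buffer, then exposed to compounds in Krebs buffer (final DMSO 1.1%) for 20–25 min. Wells emptied, cells lysed and cAMP measured with an enzyme-fragment complementation cAMP kit for adherent cells.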

[3] = Extrapolated AUC in Han Wistar rat at 50 mg/kg, po up to 24 hrs by LC-MS analysis; assay type: ADME, organism-based; parameters: time < 24 hr, dose 50 mg/kg, route oral; conditions: in vivo
Adenosine receptor A3 = biological target: T3, Adenosine receptor A3 (Homo sapiens, UniProt P0DMS8); test: Binding affinity to adenosine A3 receptor
T3 sequence (P0DMS8 whole entry): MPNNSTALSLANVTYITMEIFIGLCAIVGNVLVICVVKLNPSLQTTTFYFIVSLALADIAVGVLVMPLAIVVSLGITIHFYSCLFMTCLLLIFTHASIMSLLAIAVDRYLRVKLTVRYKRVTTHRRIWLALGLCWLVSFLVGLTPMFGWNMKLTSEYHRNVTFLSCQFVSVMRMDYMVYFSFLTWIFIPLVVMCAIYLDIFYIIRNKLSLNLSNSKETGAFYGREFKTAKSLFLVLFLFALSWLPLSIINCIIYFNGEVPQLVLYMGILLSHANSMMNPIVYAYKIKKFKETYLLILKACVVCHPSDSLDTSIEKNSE

[4] = Volume of distribution in Han Wistar rat at 2.5 mg/kg, iv up to 24 hrs by LC-MS analysis; assay type: ADME, organism-based; parameters: dose 2.5 mg/kg, route intravenous; conditions: in vivo
How it was run: (§1)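 Male Han Wistar rats (n = 4) received a single 2.5 mg/kg intravenous tail-vein injection in DMA/PEG 400/40% HPBCD/H₂O. Plasma was sampled up to 24 h after dosing, and plasma drug levels were measured by LC–MS to derive the PK parameters.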

[5] = Extrapolated AUC in Han Wistar rat at 2.5 mg/kg, iv up to 24 hrs by LC-MS analysis; assay type: ADME, organism-based; parameters: time < 24 hr, dose 2.5 mg/kg, route intravenous; conditions: in vivo
[6] = Cmax in Han Wistar rat at 50 mg/kg, po up to 24 hrs by LC-MS analysis; assay type: ADME, organism-based; parameters: dose 50 mg/kg, route oral; conditions: in vivo
[7] = Clearance in Han Wistar rat at 2.5 mg/kg, iv up to 24 hrs by LC-MS analysis; assay type: ADME, organism-based; parameters: dose 2.5 mg/kg, route intravenous; conditions: in vivo; how it was run: as §1
[8] = Half life in Han Wistar rat at 50 mg/kg, po up to 24 hrs by LC-MS analysis; assay type: ADME, organism-based; parameters: dose 50 mg/kg, route oral; conditions: in vivo
How it was run: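 Male Han Wistar rats (n = 4 per route): iv 2.5 mg/kg via tail vein in DMA/PEG 400/40% HPBCD/H2O, or po 50 mg/kg in Capmul PG8 by intubation tube. Plasma sampled up to 24 h after dosing, drug levels measured by LC–MS.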

Sequence of Adenosine receptor A2a (P29274 whole entry): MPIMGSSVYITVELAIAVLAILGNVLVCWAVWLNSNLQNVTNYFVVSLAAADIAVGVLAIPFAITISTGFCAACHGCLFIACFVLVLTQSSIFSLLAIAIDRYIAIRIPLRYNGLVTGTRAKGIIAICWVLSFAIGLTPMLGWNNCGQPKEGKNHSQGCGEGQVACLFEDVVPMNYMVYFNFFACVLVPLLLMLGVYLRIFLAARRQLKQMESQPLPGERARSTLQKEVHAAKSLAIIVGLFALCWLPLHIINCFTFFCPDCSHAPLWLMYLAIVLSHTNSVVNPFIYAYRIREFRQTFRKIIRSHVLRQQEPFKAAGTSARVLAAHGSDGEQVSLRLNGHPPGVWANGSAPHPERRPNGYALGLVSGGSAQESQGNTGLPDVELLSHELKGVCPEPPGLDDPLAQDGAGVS

Ki (Adenosine receptor A2b [1])	Ki (Adenosine receptor A2a)	Ki (Adenosine receptor A1)	IC50 (Adenosine receptor A2b [2])	SMILES	other results
0.01 µM	0.05 µM	0.071 µM	0.028 µM	CCN(C(C)=O)c1ccc(OC)c2nc(NC(=O)c3ccc(C#N)cc3)sc12	
0.019 µM	0.092 µM	0.39 µM	0.036 µM	CCN(C(C)=O)c1ccc(OC)c2nc(NC(=O)c3ccc(S(C)(=O)=O)cc3)sc12	
	0.015 µM	0.03 µM	0.023 µM	CCN(C(C)=O)c1ccc(Cl)c2nc(NC(=O)c3ccc(F)cc3)sc12	
	0.48 µM	1.6 µM	0.6 µM	COc1ccc(N(CC(=O)N(C)C)C(C)=O)c2sc(NC(=O)c3ccc(F)cc3)nc12	
0.007 µM	0.076 µM	0.16 µM	0.021 µM	CCN(C(C)=O)c1ccc(OC)c2nc(NC(=O)c3ccc(C(=O)N4CCOCC4)cc3)sc12	
0.004 µM	0.1 µM	0.3 µM	0.016 µM	CCN(C(C)=O)c1ccc(OC)c2nc(NC(=O)c3ccc(C(=O)N4CCCCC4)cc3)sc12	
0.018 µM	0.066 µM	0.078 µM	0.021 µM	CCN(C(C)=O)c1ccc(OC)c2nc(NC(=O)c3ccc(-n4cccn4)cc3)sc12	
0.022 µM	0.046 µM	0.11 µM	0.037 µM	CCN(C(C)=O)c1ccc(OC)c2nc(NC(=O)c3ccc(NS(C)(=O)=O)cc3)sc12	
	2.2 µM	2.6 µM	6 µM	COc1ccc(N(CC(=O)O)C(C)=O)c2sc(NC(=O)c3ccc(F)cc3)nc12	
0.008 µM	0.051 µM	0.1 µM	0.021 µM	CCN(C(C)=O)c1ccc(OC)c2nc(NC(=O)c3ccnn3C)sc12	AUC at 24 h [3]: 74.4 µg·h/mL; Ki (Adenosine receptor A3): 0.08 µM; Vd [4]: 3 L/kg; AUC at 24 h [5]: 0.929 µg·h/mL; Cmax [6]: 7.42 µg/mL; clearance [7]: 2.76 L/h/kg; half-life [8]: 2.1 h
0.13 µM	0.25 µM	1.6 µM	0.35 µM	COc1ccc(NC(C)=O)c2sc(NC(=O)c3ccc(F)cc3)nc12	
	0.018 µM	0.035 µM	0.007 µM	CCN(C(C)=O)c1ccc(OC)c2nc(NC(=O)c3cc[nH]c3)sc12	
	0.33 µM	0.79 µM	0.35 µM	CNC(=O)CN(C(C)=O)c1ccc(OC)c2nc(NC(=O)c3ccc(F)cc3)sc12	
	0.16 µM	0.56 µM	0.06 µM	COc1ccc(N(CC(N)=O)C(C)=O)c2sc(NC(=O)c3ccc(F)cc3)nc12	
	0.084 µM	0.185 µM	0.021 µM	CCN(C(C)=O)c1ccc(OC)c2nc(NC(=O)c3ccc(C(=O)NC)cc3)sc12	
0.018 µM	0.089 µM	0.12 µM	0.038 µM	CCN(C(C)=O)c1ccc(OC)c2nc(NC(=O)c3ccc(C(=O)N4CCN(C)CC4)cc3)sc12	
			0.021 µM	CCN(C(C)=O)c1ccc(OC)c2nc(NC(=O)c3cn[nH]c3)sc12	

Ki (Adenosine receptor A2b [1])	Ki (Adenosine receptor A2a)	Ki (Adenosine receptor A1)	IC50 (Adenosine receptor A2b [2])	SMILES	other results
0.019 µM	0.041 µM		0.029 µM	CCN(C(C)=O)c1ccc(OC)c2nc(NC(=O)c3cnn(C)c3)sc12	
0.006 µM	0.003 µM	0.009 µM	0.012 µM	CCN(C(C)=O)c1ccc(OC)c2nc(NC(=O)c3cnn(Cc4cccc(F)c4)c3)sc12	
	0.068 µM	0.05 µM	0.016 µM	CCN(C(C)=O)c1ccc(OC)c2nc(NC(=O)c3ccc(C(=O)N4CCCC4)cc3)sc12	
0.023 µM	0.08 µM	0.13 µM	0.028 µM	CCN(C(C)=O)c1ccc(OC)c2nc(NC(=O)c3ccc(-n4cnnn4)cc3)sc12	
	0.029 µM	0.1 µM	0.042 µM	COc1ccc(N(CCCO)C(C)=O)c2sc(NC(=O)c3ccc(F)cc3)nc12	
	0.005 µM	0.023 µM	0.008 µM	COC(=O)CN(C(C)=O)c1ccc(OC)c2nc(NC(=O)c3ccc(F)cc3)sc12	
	0.038 µM	0.11 µM	0.033 µM	COCCN(C(C)=O)c1ccc(OC)c2nc(NC(=O)c3ccc(F)cc3)sc12	
0.013 µM	0.022 µM	0.066 µM	0.012 µM	CCN(C(C)=O)c1ccc(OC)c2nc(NC(=O)c3ccc(F)cc3)sc12	
0.022 µM	0.039 µM	0.066 µM	0.015 µM	COc1ccc(N(C)C(C)=O)c2sc(NC(=O)c3ccc(F)cc3)nc12	
	0.098 µM	0.45 µM	0.077 µM	COc1ccc(N(CCO)C(C)=O)c2sc(NC(=O)c3ccc(F)cc3)nc12	
	0.061 µM	0.03 µM	0.23 µM	COc1ccc(N(C(C)=O)C(F)F)c2sc(NC(=O)c3ccc(F)cc3)nc12	
	0.035 µM	0.042 µM	0.04 µM	COc1ccc(N(CC(F)(F)F)C(C)=O)c2sc(NC(=O)c3ccc(F)cc3)nc12	
			0.019 µM	COc1ccc(N(C(C)=O)C(C)C)c2sc(NC(=O)c3ccc(F)cc3)nc12	
0.015 µM	0.17 µM	0.185 µM	0.035 µM	CCN(C(C)=O)c1ccc(OC)c2nc(NC(=O)c3ccc(C(=O)OC)cc3)sc12	
0.008 µM	0.077 µM	0.15 µM	0.019 µM	CCN(C(C)=O)c1ccc(OC)c2nc(NC(=O)c3ccc(-n4ccnc4)cc3)sc12	
0.004 µM	0.071 µM	0.41 µM	0.019 µM	CCN(C(C)=O)c1ccc(OC)c2nc(NC(=O)c3ccc(CN(C)S(C)(=O)=O)cc3)sc12	
0.013 µM	0.026 µM	0.18 µM	0.013 µM	CCN(C(C)=O)c1ccc(OC)c2nc(NC(=O)c3ccc(C(=O)N(C)CCOC)cc3)sc12	

SMILES	Ki (Adenosine receptor A2b [1])	Ki (Adenosine receptor A2a)	Ki (Adenosine receptor A1)	IC50 (Adenosine receptor A2b [2])	other results
CCN(C(C)=O)c1ccc(OC)c2nc(NC(=O)c3cnn(Cc4cccc(C(F)(F)F)c4)c3)sc12	0.004 µM	0.003 µM	0.006 µM	0.006 µM	
COc1ccc(N(CC(C)C)C(C)=O)c2sc(NC(=O)c3ccc(F)cc3)nc12		0.003 µM	0.037 µM	0.023 µM	
CCN(C(C)=O)c1ccc(OC)c2nc(NC(=O)c3ccc(CN4CCCC4=O)cc3)sc12	0.014 µM	0.027 µM	0.4 µM	0.028 µM	
